Test results: publication PMC3705663 (The Indian Journal of Medical Research, 2013)

Tests used:
[1] = system: HIV integrase; details: previous study; cited from earlier work
[2] = system: HIV; details: from other plant sources; cited from earlier work
[3] = target: HIV-1 protease (Human immunodeficiency virus type 1 group M subtype B, UniProt P04585); experiment: Protease assay; assay type: biochemical; details: reference control saquinavir 1 μM
How it was run: (§1)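 Enzyme inhibition was measured with a commercial kit for each enzyme, following the manufacturer's instructions. Inhibition values are mean ± SEM of three independent experiments.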

[4] = system: HIV-1 NL4.3; experiment: Inhibition of HIV infection in TZM-bl cells-based assay; assay type: cell-based
How it was run: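 TZM-bl cells (HeLa-derived, CD4/CCR5/CXCR4, LTR-driven luciferase) were seeded at 4 × 10^4/well overnight. HIV-1 NL4.3 (MOI 0.05) was pretreated with test compound for 1 h at 37°C, added to cells in duplicate for 4 h, then washed off with cold PBS. Cells were cultured 48 h in fresh medium with compound, lysed by freeze-thaw and read for luciferase. AZT served as positive control. % inhibition was taken versus untreated infected cells; IC50 by nonlinear fit.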

[5] = target: HIV-1 integrase (Human immunodeficiency virus type 1 group M subtype B, UniProt P04585); experiment: Integrase assay; assay type: biochemical; details: tested upto 50 μg/ml; positive control sodium azide; data not shown
How it was run: as §1

[6] = system: HIV-1 NL4.3; experiment: Inhibition of HIV infection in CEM-GFP cells-based assay; assay type: cell-based
How it was run: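 CEM-GFP cells (CD4+ T-lymphocytic line, GFP under HIV-1 LTR) were infected with HIV-1 NL4.3 at MOI 0.05. They were then plated at 2.0 × 10^5/well with varying test compound concentrations for up to 8 days. AZT served as positive control and solvents as negative controls. Cell lysates were read for GFP fluorescence (ex 485/em 520 nm). % inhibition was taken versus untreated infected cells, and IC50 was obtained by nonlinear curve fitting.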

[7] = target: HIV-1 RT (Human immunodeficiency virus type 1 group M subtype B, UniProt P04585); experiment: Reverse transcriptase assay; assay type: biochemical; details: reference control nevirapine 1 μM
How it was run: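 HIV-1 reverse transcriptase inhibition was measured with a commercial RT assay kit following the manufacturer's protocol. Data are mean ± SEM of three independent experiments.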

Row | inhibition of HIV-1 protease activity (in words) ([3]; listed as ellagic acid) | inhibition of HIV-1 protease activity (in words) ([3]; listed as ellagic acid (compound G)) | inhibition of HIV-1 integrase activity (in words) [5] | inhibition of HIV-1 RT activity (in words) [7] | SMILES | HIV integrase inhibitory activity (in words) [1] | anti-HIV activity (in words) [2] | anti-HIV activity (in words) [4] | anti-HIV activity (in words) [6]
1 | inhibited the HIV-1 protease activity | dose-dependent inhibition | did not show any significant inhibition |  | O=c1oc2c(O)c(O)cc3c(=O)oc4c(O)c(O)cc1c4c23 [Ellagic acid (G), ellagic acid] | shown to have HIV integrase inhibitory activity | reported for their anti-HIV activity | consistent anti-HIV activity | consistent anti-HIV activity
2 |  |  | did not show any significant inhibition | dose dependent inhibition | O=C(O)c1cc(O)c(O)c(O)c1 [Gallic acid (F), gallic acid] |  | reported for their anti-HIV activity | potent anti-HIV activity | potent anti-HIV activity
3 |  |  |  |  | C[C@@H]1O[C@@H](OC[C@H]2O[C@@H](Oc3c(-c4ccc(O)c(O)c4)oc4cc(O)cc(O)c4c3=O)[C@H](O)[C@@H](O)[C@@H]2O)[C@H](O)[C@H](O)[C@H]1O [Rutin (E), rutin] |  |  | did not show any significant anti-HIV activity | did not show any significant anti-HIV activity
